# SIAE primary: human SIAE inhibitors, primary screen, biochemical, fluorescence polarization, FP-Rh probe, 1536-well HTS; Sialate O-acetylesterase (Homo sapiens), Q9HAT2; hit rate 0.69% among 370,000; inhibition, % at 9.66 µM; SIAE FP-Rh probe binding;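 active means inhibition above a cutoff: mean of compounds within the control limits plus 3 SD of those, cut at about 17% in these data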;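 further: 0% = plate median of compound wells and 100% = probe without SIAE protein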
# ATG4B inhibitor: ATG4B protease inhibitors, primary screen, biochemical, fluorescence, uHTS | Cysteine protease ATG4B (Homo sapiens), Q9Y4P1 | AID 504462, 2011 | ATG4B cleavage of LC3-PLA2, NBD-HPC fluorescence, 1 h | inhibition, % at 8.33 µM | hit rate 0.51% among 340,000; in the data active means inhibition above about 40%
# ABHD4 inh: ABHD4 inhibitors, primary screen, biochemical, fluorescence polarization, mouse; inhibition, % at 8.92 µM; purified mABHD4, FP-Rh probe fluorescence polarization; hit rate 0.54% among 370,000; (Lyso)-N-acylphosphatidylethanolamine lipase (Mus musculus), Q8VD66;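 active means inhibition exceeding the mean over every tested compound plus 3 SD, cut at about 30% in these data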;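 further: 0% = plate median of compound wells and 100% = S159A mutant with DMSO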
#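 Assay system: mouse ABHD4 enzyme, wild type / Also added: fluorescent activity-based probe FP-Rh / Doses: single nominal dose of 8.92 µM, 0.89% DMSO final / Timing: 45 min compound pre-incubation plus 60 min probe step, 25 °C / Signal: FP readout, ex 525 nm / em 598 nm / Control set: S159A mutant/DMSO as 100%, compound-well median as 0%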
# HTRA1 inh: HTRA1 serine protease inhibitors, primary screen, biochemical, fluorescence polarization, HTS | recombinant HTRA1, FP-rhodamine activity-based probe | inhibition, % at 5.96 µM | Q92743 | AID 504803, 2011 | hit rate 0.5% among 340,000; in the data active means inhibition above about 36%;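 further: 0% = enzyme with DMSO and 100% = wells lacking enzyme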
# PRMT1 FP inh: PRMT1 methyltransferase inhibitors, primary screen, biochemical, fluorescence polarization; Protein arginine N-methyltransferase 1 (Homo sapiens), Q99873; inhibition, % at 2.79 µM; hit rate 1.3% among 370,000; recombinant PRMT1, activity-based probe fluorescence polarization;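 active means inhibition above about 21% made by adding two undisclosed values, limit read from the data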
# Target sequence (Q99873 whole entry, looked up): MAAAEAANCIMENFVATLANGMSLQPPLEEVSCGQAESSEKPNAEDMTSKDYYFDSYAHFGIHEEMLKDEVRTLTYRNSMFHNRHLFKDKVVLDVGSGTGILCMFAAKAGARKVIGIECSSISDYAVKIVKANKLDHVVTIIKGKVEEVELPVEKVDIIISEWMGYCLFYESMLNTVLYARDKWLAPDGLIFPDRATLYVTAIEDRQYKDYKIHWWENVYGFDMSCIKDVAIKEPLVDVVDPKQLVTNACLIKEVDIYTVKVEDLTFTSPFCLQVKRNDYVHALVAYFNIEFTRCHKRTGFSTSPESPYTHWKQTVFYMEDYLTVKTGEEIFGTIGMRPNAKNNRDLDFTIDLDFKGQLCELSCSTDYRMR
# TCR CD3 inh: inhibitors of human TCR-CD3 interaction, primary screen, biochemical, fluorescence, TAMRA-labeled TCR probe; hit rate 0.37% among 360,000; T-cell receptor (TCR); inhibition, % at 9.4 µM; in the data active means inhibition above about 19%;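 further: recombinant mutant TCR 2C K166C tagged with TAMRA read by polarization; 0% = receptor in buffer alone and 100% = receptor with positive control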
# ATG4B confirm: ATG4B protease inhibitors, retest, confirmation, biochemical, fluorescence, single concentration; shares compounds with ATG4B inhibitor; ATG4B protease fluorescent substrate cleavage assay; AID 504757, 2011; inhibition, % at 8.33 µM; hit rate 92% among 320; in the data active means inhibition above about 39%
# PLA2 counter: PLA2 enzyme inhibition, counter-screen for ATG4B inhibitor project, biochemical, single concentration, uHTS hits. purified PLA2, NBD-C6-HPC fluorescence, 45 min. shares compounds with ATG4B inhibitor. hit rate 66% among 1,600. inhibition, % at 8.33 µM; in the data active means inhibition above about 50%
# Target sequence (P04054 whole entry, looked up): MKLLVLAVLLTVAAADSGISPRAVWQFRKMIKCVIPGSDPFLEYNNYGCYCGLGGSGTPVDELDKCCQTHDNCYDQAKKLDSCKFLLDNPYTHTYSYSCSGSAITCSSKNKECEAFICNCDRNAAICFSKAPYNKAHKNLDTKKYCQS
# Starred values were filed as active, the others as inactive; · = not tested or not shown. Only some compounds are listed: those with a hit (about 2.9% of all), similar ones and a draw of the others.
SMILES,SIAE primary,ATG4B inhibitor,ABHD4 inh,HTRA1 inh,PRMT1 FP inh,TCR CD3 inh,PLA2 counter,others
CCN(CC(=O)Nc1ccc(NC(C)=O)cc1)C(=O)/C=C/c1ccc(C)o1,-4.0,0.2,1.1,9.1,23.6*,5.7,·,
CC(=O)N1CCN(c2cc(C)nc3nc(C)nn23)CC1,5.5,·,3.6,·,-2.8,·,·,
O=C(Cc1cn(Cc2cccc(Cl)c2)c2ccccc12)N1CCCCCC1,2.2,49.8*,-13.1,-39.1,2.8,7.8,46.6,
CCCCCCOc1ccc(N2C(=O)CC(S/C(N)=N/N=C(\C)c3cccs3)C2=O)cc1 (centres undefined),-6.6,48.6*,-6.0,-22.1,0.2,-4.9,4.9,ATG4B confirm=61.2*
C=C(C)CNC(=S)NN=C1c2ccccc2-c2ccccc21,·,-13.4,·,-36.5,·,·,·,
S=C(NCc1ccccc1)NCc1cccc(CNC(=S)NCc2ccccc2)c1,-23.6,68.0*,3.2,-25.6,-1.6,12.7,77.2*,
N#CCC(=O)Nc1ccc(C(=O)OCC(=O)N=c2sccn2Cc2ccccc2Cl)cc1,-33.8,41.2*,-31.6,-52.3,-1.9,9.0,56.9*,
COC(=O)C(Cc1ccc(OC(=O)c2ccccc2C)cc1)N1Cc2ccccc2C1=O (centres undefined),2.3,71.7*,-3.8,-36.6,2.3,0.6,76.5*,
Cc1cccc(NC(=O)CN2CCN(C(=O)CNC(=O)c3ccc(-c4ccccc4)cc3)CC2)c1C,1.4,·,-13.1,0.6,-4.7,-8.9,·,
COc1ccc(S[C@]2(C(=O)NC3CC3)CC(=O)N[C@@H]2c2ccc(OC)cc2)cc1,-2.5,·,-7.4,·,-0.1,·,·,
COC(=O)c1ccc(CSc2nc3c(c(=O)n2-c2ccc(Br)cc2)SCC3)o1,-5.2,64.7*,-5.4,-24.3,3.4,1.7,73.5*,
COc1cc(/C=C/C(O)=C/C(=O)/C=C/c2ccc(O)cc2)ccc1O,-1.6,48.4*,-45.6,20.7,-7.9,-8.8,47.2,
C=CCNC(=O)CSc1nc2c(c(=O)[nH]1)CCCC2,2.5,·,2.2,·,6.7,·,·,
O=c1nc(/C=C/c2ccccc2C(F)(F)F)cc(C(F)(F)F)[nH]1,-5.9,44.7*,-5.4,-5.9,0.0,17.2,59.4*,
O=C(c1ccc2ncsc2c1)N1CCCC(C(F)(F)F)C1 (centres undefined),1.5,-9.5,-14.0,1.7,18.5,-9.0,·,
CC(C)(C)N=Cc1c(O)ccc2oc3c(c12)CCCC3,12.3,3.6,7.1,10.2,1.3,-1.8,·,
C=CCN1C(=O)[C@@H](CC(=O)NCCCOC)[C@]2(C(=O)OC)CCCCC=C12,0.8,·,1.8,·,-4.9,·,·,
NC(=O)Cc1ccc(Nc2nnc(-c3ccc(O)cc3)c3ccccc23)cc1,-0.5,92.4*,-5.6,-5.1,-0.4,4.3,91.5*,
O=C(Nc1sc2c(c1C(=O)O)CCCCC2)c1ccccc1,-0.9,20.6,12.2,-14.3,10.2,-0.4,·,
N#C/C(=C\c1ccccc1[N+](=O)[O-])c1nc(C2CC2)cs1,7.6,48.4*,-10.2,-10.7,6.1,6.1,62.7*,
CCC(c1nnc(SCC(=O)NCC2CCCO2)n1Cc1ccccc1)N(C)C (centres undefined),2.0,-13.1,1.3,4.5,-0.7,-7.5,·,
Cc1ccc(CN(c2ccc(C(=O)N3CCc4ccccc4C3)cc2)S(C)(=O)=O)cc1,0.2,55.5*,1.3,-5.5,-0.9,0.9,59.9*,
N#CC1=C(S)N=C(N)C(c2nc(-c3ccccc3)cs2)C12CCCCC2 (centres undefined),-11.9,-10.1,-8.8,13.6,16.0,1.3,·,
COC(=O)[C@H](CC(C)C)N(CCCc1cn(CC2CCCCC2)nn1)S(=O)(=O)c1ccccc1Br,-2.6,·,2.9,·,2.8,·,·,
C[C@H](O)[C@@H]1C(=O)N2CCc3c([nH]c4c(-c5ccccc5)cccc34)[C@@H]2C[C@@H]1N(C)C(=O)c1ccccc1F,6.2,·,-6.9,·,-0.6,-3.0,·,
SMILES,SIAE primary,ATG4B inhibitor,ABHD4 inh,HTRA1 inh,PRMT1 FP inh,TCR CD3 inh,PLA2 counter,others
O=C(NCc1ccc(Cl)cc1Cl)C1CCN(S(=O)(=O)c2ccc3c(c2)OCCCO3)CC1,-9.3,42.1*,-1.4,-33.4,0.2,-0.4,55.1*,
CCNc1nc(NC(C)C)nc(N(C#N)C(C)C(=O)N(C)C)n1 (centres undefined),1.2,-5.6,8.1,-0.7,-0.3,-5.0,·,
Cn1c(=O)c2ccccc2n(C)c1=O,0.9,·,-1.6,·,4.6,-5.7,·,
CC(C)(C)c1ccccc1N=Cc1ccc2ccccc2n1,-3.5,53.9*,2.8,1.0,-1.1,-0.8,35.4,ATG4B confirm=73.6*
COc1ccc(S(=O)(=O)N2CCC(C(=O)N3CCc4ccccc4C3)CC2)cc1C,2.2,56.5*,-8.4,-20.6,-5.5,2.6,50.0*,
Cc1ccc(C2=NN=C(NC(=O)CSc3nc(C)cc(C)n3)SC2)cc1,-2.6,·,4.5,·,90.7*,-1.3,·,
O=C(NC(=S)NCc1ccccc1)c1ccccc1F,-11.5,27.2,-7.3,-14.0,3.5,-2.8,·,
Oc1nc(Nc2ccc(Cl)cc2Cl)sc1/C=C1\C=Nc2ccccc21,-10.3,78.3*,-4.2,-5.0,2.7,-6.1,23.4,ATG4B confirm=22.2
CCOC(=O)c1c(N2C(=O)Nc3cc(Cl)c(Cl)cc3N2O)sc2c1CCCCC2,·,77.1*,·,-52.9,·,·,92.1*,
Cc1cc(C(=O)NN=Cc2ccccc2C(=O)O)n[nH]1,-3.3,·,1.4,·,2.2,·,·,
O=C1CCCc2oc3ccc(NS(=O)(=O)c4cccc5cccnc45)cc3c21,-0.7,-4.0,2.1,-7.3,-1.8,5.0,·,
CC(=O)Nc1ccc(N=Cc2c(O)c(C(=O)Nc3ccccc3)cc3ccccc23)cc1,6.8,30.1,-5.7,·,5.9,1.6,·,
COc1ccc(/C=C2/SC(=S)N(Cc3ccccc3)C2=O)cc1O,1.0,1.1,-9.0,-7.6,9.5,-10.9,·,
COC(=O)C(Cc1ccc(OC(=O)c2ccccc2Cl)cc1)N1Cc2ccccc2C1=O (centres undefined),-14.9,82.6*,-18.0,-41.5,1.0,3.0,86.2*,
CCOC(=O)N1CCN(C(=O)COc2cccc3c2CCN(Cc2ccc(F)cc2)C3=O)CC1,-1.3,-5.5,4.5,-10.6,1.6,-2.4,·,

# Compound activity from PubChem BioAssay.
